How the values were obtained:
[1] = molecular target: Sodium-dependent serotonin transporter (Rattus norvegicus) (UniProt P31652); assay: Specific binding in rat hypothalamus at 10 min postinjection in vivo; type: functional, organism-based; conditions: tested as the 18F-labelled form
How it was run: (§1)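 Male Sprague-Dawley rats, n=3 per time point, received about 20 µCi of F-18 radioligand in saline iv by tail vein and were killed at 10–120 min. %ID/g was measured with decay and tail-residual correction. Hypothalamic specific binding = (%ID/g hypothalamus − %ID/g cerebellum)/%ID/g cerebellum; mean ± SD.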

[2] = molecular target: Sodium-dependent serotonin transporter (Rattus norvegicus) (UniProt P31652); assay: Specific binding in rat hypothalamus at 90 min postinjection in vivo; type: functional, organism-based; conditions: tested as the 18F-labelled form; how it was run: as §1
[3] = molecular target: Sodium-dependent serotonin transporter (Rattus norvegicus) (UniProt P31652); assay: Specific binding of [18F]AFA in rat hypothalamus after GBR-12935 treatment; n=3; type: functional, tissue-based; conditions: tested as the 18F-labelled form
How it was run: (§2)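 Rats, three per group, were pretreated iv with blocker at 2 mg/kg in saline, or with saline as control, 10–15 min before tail-vein F-18 radioligand (about 20 µCi). Killed at 60 min and regional %ID/g determined. Specific binding = (region activity − cerebellum activity)/cerebellum activity; mean ± SD.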

[4] = molecular target: Sodium-dependent serotonin transporter (Rattus norvegicus) (UniProt P31652); assay: Specific binding of [18F]-AFA in rat striatum after nisoxetine treatment; n=3; type: functional, tissue-based; conditions: tested as the 18F-labelled form; how it was run: as §2
[5] = species: Rattus norvegicus; assay: Regional uptake of [18F]AFA in blood of rat pretreated with compound 7f; n=3; type: functional, organism-based; conditions: tested as the 18F-labelled form
[6] = molecular target: Sodium-dependent serotonin transporter (Rattus norvegicus) (UniProt P31652); assay: Specific binding of [18F]AFA in rat striatum after GBR-12935 treatment; n=3; type: functional, tissue-based; conditions: tested as the 18F-labelled form; how it was run: as §2
[7] = species: Rattus norvegicus; assay: Regional uptake of [18F]-AFA in blood of rat pretreated with compound GBR-12935; n=3; type: functional, organism-based; conditions: tested as the 18F-labelled form
How it was run: (§3)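 Male Sprague-Dawley rats, three per group, received blocker (2 mg/kg iv in saline) or saline only (controls) 10–15 min before about 20 µCi of tail-vein F-18 radioligand. Killed 60 min after tracer. Blood and brain regions weighed and gamma-counted. %ID/g was decay- and tail-corrected; mean ± SD.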

[8] = molecular target: Sodium-dependent serotonin transporter (Rattus norvegicus) (UniProt P31652); assay: Specific binding of [18F]AFA in rat hippocampus after citalopram treatment; n=3; type: functional, tissue-based; conditions: tested as the 18F-labelled form; how it was run: as §2
[9] = species: Rattus norvegicus; assay: Regional uptake of [18F]-AFP in striatum of rat pretreated with compound 7f; n=3; conditions: tested as the 18F-labelled form
[10] = species: Rattus norvegicus; assay: Regional uptake of [18F]AFA in striatum of rat pretreated with compound citalopram; n=3; type: functional, organism-based; conditions: tested as the 18F-labelled form; how it was run: as §3
[11] = species: Rattus norvegicus; assay: Regional uptake of [18F]AFP in thalamus of rat pretreated with compound 7f; n=3; conditions: tested as the 18F-labelled form
[12] = molecular target: Sodium-dependent serotonin transporter (Rattus norvegicus) (UniProt P31652); assay: Specific binding of [18F]AFA in rat frontal cortex after GBR-12935 treatment; n=3; type: functional, tissue-based; conditions: tested as the 18F-labelled form; how it was run: as §2
[13] = species: Rattus norvegicus; assay: Regional uptake of [18F]AFA in frontal cortex of rat pretreated with compound nisoxetine; n=3; type: functional, organism-based; conditions: tested as the 18F-labelled form; how it was run: as §3
[14] = species: Rattus norvegicus; assay: Regional uptake of [18F]AFA in hippocampus of rat pretreated with compound citalopram; n=3; type: functional, organism-based; conditions: tested as the 18F-labelled form; how it was run: as §3
[15] = species: Rattus norvegicus; assay: Regional uptake of [18F]AFA in blood of rat pretreated with compound nisoxetine; n=3; type: functional, organism-based; conditions: tested as the 18F-labelled form; how it was run: as §3
[16] = species: Rattus norvegicus; assay: Regional uptake of [18F]AFA in hippocampus of rat pretreated with compound 7f; n=3; type: functional, organism-based; conditions: tested as the 18F-labelled form
[17] = species: Rattus norvegicus; assay: Regional uptake of [18F]AFA in striatum of rat pretreated with compound nisoxetine; n=3; type: functional, organism-based; conditions: tested as the 18F-labelled form; how it was run: as §3
[18] = molecular target: Sodium-dependent serotonin transporter (Rattus norvegicus) (UniProt P31652); assay: Specific binding of [18F]AFA in rat frontal cortex after citalopram treatment; n=3; type: functional, tissue-based; conditions: tested as the 18F-labelled form; how it was run: as §2
[19] = molecular target: Sodium-dependent serotonin transporter (Rattus norvegicus) (UniProt P31652); assay: Specific binding of [18F]AFA in rat hypothalamus after nisoxetine treatment; n=3; type: functional, tissue-based; conditions: tested as the 18F-labelled form; how it was run: as §2
[20] = molecular target: Sodium-dependent serotonin transporter (Rattus norvegicus) (UniProt P31652); assay: Specific binding of [18F]AFA in rat thalamus after citalopram treatment; n=3; type: functional, tissue-based; conditions: tested as the 18F-labelled form; how it was run: as §2
[21] = molecular target: Sodium-dependent serotonin transporter (Rattus norvegicus) (UniProt P31652); assay: Specific binding of [18F]AFA in rat thalamus after nisoxetine treatment; n=3; type: functional, tissue-based; conditions: tested as the 18F-labelled form; how it was run: as §2
[22] = molecular target: Sodium-dependent serotonin transporter (Rattus norvegicus) (UniProt P31652); assay: Specific binding in rat hypothalamus at 120 min postinjection in vivo; type: functional, organism-based; conditions: tested as the 18F-labelled form; how it was run: as §1
[23] = molecular target: Sodium-dependent serotonin transporter (Rattus norvegicus) (UniProt P31652); assay: Specific binding of [18F]AFA in rat frontal cortex after nisoxetine treatment; n=3; type: functional, tissue-based; conditions: tested as the 18F-labelled form; how it was run: as §2
[24] = species: Rattus norvegicus; assay: Regional uptake of [18F]AFA in cerebellum of rat pretreated with compound nisoxetine; n=3; type: functional, organism-based; conditions: tested as the 18F-labelled form; how it was run: as §3
[25] = species: Rattus norvegicus; assay: Regional uptake of [18F]AFA in thalamus of rat pretreated with compound nisoxetine; n=3; type: functional, organism-based; conditions: tested as the 18F-labelled form; how it was run: as §3
[26] = species: Rattus norvegicus; assay: Regional uptake of [18F]-AFA in blood of rat pretreated with compound citalopram; n=3; type: functional, organism-based; conditions: tested as the 18F-labelled form; how it was run: as §3
[27] = molecular target: Sodium-dependent serotonin transporter (Rattus norvegicus) (UniProt P31652); assay: Specific binding of [18F]-AFA in rat striatum after citalopram treatment; n=3; type: functional, tissue-based; conditions: tested as the 18F-labelled form; how it was run: as §2
[28] = species: Rattus norvegicus; assay: Regional uptake of [18F]AFA in hypothalamus of rat pretreated with compound GBR-12935; n=3; type: functional, organism-based; conditions: tested as the 18F-labelled form; how it was run: as §3
[29] = molecular target: Sodium-dependent serotonin transporter (Rattus norvegicus) (UniProt P31652); assay: Specific binding of [18F]AFA in rat hippocampus after nisoxetine treatment; n=3; type: functional, tissue-based; conditions: tested as the 18F-labelled form; how it was run: as §2
[30] = species: Rattus norvegicus; assay: Regional uptake of [18F]AFA in frontal cortex of rat pretreated with compound 7f; n=3; type: functional, organism-based; conditions: tested as the 18F-labelled form
[31] = species: Rattus norvegicus; assay: Regional uptake of [18F]AFA in frontal cortex of rat pretreated with compound GBR-12935; n=3; type: functional, organism-based; conditions: tested as the 18F-labelled form; how it was run: as §3
[32] = species: Rattus norvegicus; assay: Regional uptake of [18F]AFA in cerebellum of rat pretreated with compound 7f; n=3; type: functional, organism-based; conditions: tested as the 18F-labelled form
[33] = species: Rattus norvegicus; assay: Regional uptake of [18F]-AFA in striatum of rat pretreated with compound GBR-12935; n=3; type: functional, organism-based; conditions: tested as the 18F-labelled form; how it was run: as §3
[34] = molecular target: Sodium-dependent serotonin transporter (Rattus norvegicus) (UniProt P31652); assay: Specific binding of [18F]AFA in rat thalamus after GBR-12935 treatment; n=3; type: functional, tissue-based; conditions: tested as the 18F-labelled form; how it was run: as §2
[35] = species: Rattus norvegicus; assay: Regional uptake of [18F]-AFA in hypothalamus of rat pretreated with compound 7f; n=3; type: functional, organism-based; conditions: tested as the 18F-labelled form
[36] = species: Rattus norvegicus; assay: Regional uptake of [18F]AFA in thalamus of rat pretreated with compound GBR-12935; n=3; type: functional, organism-based; conditions: tested as the 18F-labelled form; how it was run: as §3
[37] = species: Rattus norvegicus; assay: Regional uptake of [18F]AFA in thalamus of rat pretreated with compound citalopram; n=3; type: functional, organism-based; conditions: tested as the 18F-labelled form; how it was run: as §3
[38] = molecular target: Sodium-dependent serotonin transporter (Rattus norvegicus) (UniProt P31652); assay: Specific binding of [18F]AFA in rat hypothalamus after citalopram treatment; n=3; type: functional, tissue-based; conditions: tested as the 18F-labelled form; how it was run: as §2
[39] = species: Rattus norvegicus; assay: Regional uptake of [18F]AFA in hippocampus of rat pretreated with compound GBR-12935; n=3; type: functional, organism-based; conditions: tested as the 18F-labelled form; how it was run: as §3
[40] = molecular target: Sodium-dependent serotonin transporter (Homo sapiens, UniProt P31645); assay: In vitro displacement of [3H]paroxetine from human serotonin transporter expressed in HEK293 cells; type: cell-based
Sequence of Sodium-dependent serotonin transporter (P31645 whole entry): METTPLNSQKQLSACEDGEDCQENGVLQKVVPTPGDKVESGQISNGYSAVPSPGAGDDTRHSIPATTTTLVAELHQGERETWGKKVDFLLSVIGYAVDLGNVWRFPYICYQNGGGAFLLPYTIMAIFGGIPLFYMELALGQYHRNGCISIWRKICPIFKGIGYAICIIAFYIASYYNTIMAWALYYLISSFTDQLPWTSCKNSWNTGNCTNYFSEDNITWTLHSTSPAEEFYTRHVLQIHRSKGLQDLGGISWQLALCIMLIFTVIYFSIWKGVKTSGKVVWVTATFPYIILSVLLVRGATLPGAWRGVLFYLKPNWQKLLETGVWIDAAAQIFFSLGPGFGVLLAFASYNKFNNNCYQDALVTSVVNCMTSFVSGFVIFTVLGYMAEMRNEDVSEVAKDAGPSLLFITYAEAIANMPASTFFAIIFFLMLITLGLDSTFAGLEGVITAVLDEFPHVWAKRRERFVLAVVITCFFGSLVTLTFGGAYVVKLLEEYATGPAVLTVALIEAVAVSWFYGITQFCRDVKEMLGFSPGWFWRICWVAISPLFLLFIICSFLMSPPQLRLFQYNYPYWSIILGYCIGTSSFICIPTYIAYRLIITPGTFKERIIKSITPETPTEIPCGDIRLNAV

[41] = species: Rattus norvegicus; assay: Regional uptake of [18F]AFA in cerebellum of rat pretreated with compound citalopram; n=3; type: functional, organism-based; conditions: tested as the 18F-labelled form; how it was run: as §3
[42] = species: Rattus norvegicus; assay: Regional uptake of [18F]AFA in frontal cortex of rat pretreated with compound citalopram; n=3; type: functional, organism-based; conditions: tested as the 18F-labelled form; how it was run: as §3
[43] = molecular target: Sodium-dependent serotonin transporter (Rattus norvegicus) (UniProt P31652); assay: Specific binding of [18F]AFA in rat hippocampus after GBR-12935 treatment; n=3; type: functional, tissue-based; conditions: tested as the 18F-labelled form; how it was run: as §2
[44] = species: Rattus norvegicus; assay: Regional uptake of [18F]AFA in hypothalamus of rat pretreated with compound citalopram; n=3; type: functional, organism-based; conditions: tested as the 18F-labelled form; how it was run: as §3
[45] = molecular target: Sodium-dependent serotonin transporter (Rattus norvegicus) (UniProt P31652); assay: Specific binding in rat hypothalamus at 60 min postinjection in vivo; type: functional, organism-based; conditions: tested as the 18F-labelled form; how it was run: as §1
[46] = species: Rattus norvegicus; assay: Regional uptake of [18F]AFA in cerebellum of rat pretreated with compound GBR-12935; n=3; type: functional, organism-based; conditions: tested as the 18F-labelled form; how it was run: as §3
[47] = species: Rattus norvegicus; assay: Regional uptake of [18F]AFA in hippocampus of rat pretreated with compound nisoxetine; n=3; type: functional, organism-based; conditions: tested as the 18F-labelled form; how it was run: as §3
[48] = species: Rattus norvegicus; assay: Regional uptake of [18F]-AFA in hypothalamus of rat pretreated with compound nisoxetine; n=3; type: functional, organism-based; conditions: tested as the 18F-labelled form; how it was run: as §3
[49] = molecular target: Sodium-dependent serotonin transporter (Rattus norvegicus) (UniProt P31652); assay: Specific binding in rat hypothalamus at 30 min postinjection in vivo; type: functional, organism-based; conditions: tested as the 18F-labelled form; how it was run: as §1

Sequence of Sodium-dependent serotonin transporter (Rattus norvegicus) (P31652 whole entry): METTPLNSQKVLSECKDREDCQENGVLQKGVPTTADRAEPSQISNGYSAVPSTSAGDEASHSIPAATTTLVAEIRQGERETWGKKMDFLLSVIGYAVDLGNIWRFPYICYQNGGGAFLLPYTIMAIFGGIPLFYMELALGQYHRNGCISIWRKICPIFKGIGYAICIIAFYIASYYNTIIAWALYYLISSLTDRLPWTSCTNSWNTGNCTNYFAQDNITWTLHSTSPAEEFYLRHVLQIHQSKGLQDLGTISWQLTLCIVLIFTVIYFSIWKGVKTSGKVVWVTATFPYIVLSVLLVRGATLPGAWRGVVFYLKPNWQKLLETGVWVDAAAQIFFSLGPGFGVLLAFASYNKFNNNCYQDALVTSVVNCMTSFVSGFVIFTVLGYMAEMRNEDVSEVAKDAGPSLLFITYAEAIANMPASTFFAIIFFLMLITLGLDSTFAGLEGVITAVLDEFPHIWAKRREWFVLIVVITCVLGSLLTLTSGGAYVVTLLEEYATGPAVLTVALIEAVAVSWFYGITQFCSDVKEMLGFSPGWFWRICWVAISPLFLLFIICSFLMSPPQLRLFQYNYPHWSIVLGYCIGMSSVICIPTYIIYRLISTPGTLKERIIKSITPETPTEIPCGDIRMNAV

Compound: CN(C)Cc1ccccc1Sc1ccc(CCCF)cc1N
- Specific binding [1]: 0.34 %ID/g
- Specific binding (dimensionless ratio) [2]: 1.85
- Specific binding [3]: 0.87 %ID/g
- Specific binding [4]: 0.58 %ID/g
- Uptake [5]: 0.07 %ID/g
- Specific binding [6]: 0.84 %ID/g
- Uptake [7]: 0.09 %ID/g
- Specific binding [8]: 0.32 %ID/g
- Uptake [9]: 0.08 %ID/g
- Uptake [10]: 0.12 %ID/g
- Uptake [11]: 0.1 %ID/g
- Specific binding [12]: 0.64 %ID/g
- Uptake [13]: 0.13 %ID/g
- Uptake [14]: 0.11 %ID/g
- Uptake [15]: 0.08 %ID/g
- Uptake [16]: 0.08 %ID/g
- Uptake [17]: 0.13 %ID/g
- Specific binding [18]: 0.84 %ID/g
- Specific binding [19]: 0.84 %ID/g
- Specific binding [20]: 0.74 %ID/g
- Specific binding [21]: 0.88 %ID/g
- Specific binding (dimensionless ratio) [22]: 2.4
- Specific binding [23]: 0.72 %ID/g
- Uptake [24]: 0.08 %ID/g
- Uptake [25]: 0.15 %ID/g
- Uptake [26]: 0.09 %ID/g
- Specific binding [27]: 0.45 %ID/g
- Uptake [28]: 0.17 %ID/g
- Specific binding [29]: 1.02 %ID/g
- Uptake [30]: 0.08 %ID/g
- Uptake [31]: 0.15 %ID/g
- Uptake [32]: 0.08 %ID/g
- Uptake [33]: 0.17 %ID/g
- Specific binding [34]: 0.98 %ID/g
- Uptake [35]: 0.1 %ID/g
- Uptake [36]: 0.18 %ID/g
- Uptake [37]: 0.15 %ID/g
- Specific binding [38]: 0.66 %ID/g
- Uptake [39]: 0.16 %ID/g
- Ki [40]: 3.58 nM
- Uptake [41]: 0.08 %ID/g
- Uptake [42]: 0.16 %ID/g
- Specific binding [43]: 0.77 %ID/g
- Uptake [44]: 0.13 %ID/g
- Specific binding [45]: 0.85 %ID/g
- Uptake [46]: 0.09 %ID/g
- Uptake [47]: 0.16 %ID/g
- Uptake [48]: 0.15 %ID/g
- Specific binding [49]: 0.57 %ID/g

From ChEMBL document CHEMBL1145212, “Fluorinated diaryl sulfides as serotonin transporter ligands: synthesis, structure-activity relationship study, and in vivo evaluation of fluorine-18-labeled compounds as PET imaging agents” (J Med Chem, 2005)
